Data taken from ChEMBL document CHEMBL5674882, “Benzolactam-related compounds promote apoptosis of HIV-infected human cells via protein kinase C-induced HIV latency reversal” (J Biol Chem, 2019).
Active and inactive are the calls of the source. No cut-off for these calls is given here.

Columns and labels:
[1] = Toxicity in human U-937 cells assessed as reduction in cell viability after 48 hrs by WST8 assay; assay type: cell-based
Summary of the method: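 Parental, uninfected lines (A3.01 for ACH-2, U937 for U1) at 5 × 10^5 cells/ml cultured with or without drug. Viable cells read at 48 h (day 2) and expressed as % of untreated control. CC50 taken as the concentration lowering viability by 50%.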

[2] = target: T1, Protein kinase C (PKC) (Homo sapiens) (UniProt O94806+P41743+P17252+P05129+Q05655+P05771+Q05513+Q02156+P24723+Q15139+Q04759); assay: Activation of PKC in human J-Lat 10.6 cells infected with latent HIV-1 assessed as reversal of HIV-1 latency by measuring increase of GFP-positive cells at 100 to 400 nM in presence of 200 nM Prostratin incubated for 24 hrs by flow cytometry; assay type: cell-based; details: filed as activator, dose 100-400 nM
[3] = target: T1, Protein kinase C (PKC) (Homo sapiens); assay: Activation of PKC in human J-Lat 10.6 cells infected with latent HIV-1 assessed as reversal of HIV-1 latency by measuring increase of GFP-positive cells at 100 to 400 nM in presence of 500 nM GSK525762A incubated for 24 hrs by flow cytometry; assay type: cell-based; details: filed as activator, dose 100-400 nM
[4] = target: T1, Protein kinase C (PKC) (Homo sapiens); assay: Activation of PKC in human J-Lat 10.6 cells infected with latent HIV-1 assessed as reversal of HIV-1 latency by measuring increase of GFP-positive cells at 400 nM incubated for 24 hrs by flow cytometry; assay type: cell-based; details: filed as activator
[5] = target: T1, Protein kinase C (PKC) (Homo sapiens); assay: Synergistic activation of PKC in human J-Lat 10.6 cells infected with latent HIV-1 assessed as reversal of HIV-1 latency by measuring increase of GFP-positive cells at 400 nM in presence of 500 nM JQ1 incubated for 24 hrs by flow cytometry; assay type: cell-based; details: filed as activator
Summary of the method: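 J-Lat 10.6 cells at 5 × 10^5 cells/ml treated 24 h alone or with 500 nm JQ1. GFP-positive cells counted by flow cytometry. Fraction affected normalised to PMA response after subtracting the no-drug value. Synergy by Bliss independence (Δfaxy). Mean ± S.D. of three independent experiments.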

[6] = target: T1, Protein kinase C (PKC) (Homo sapiens); assay: Synergistic activation of PKC in CD4+ T-cells purified from HIV-infected patient assessed as increase in transcription of HIV mRNA at 5 uM incubated for 24 hrs by qRT-PCR method; assay type: cell-based; details: CD4+ T cell, filed as activator
Summary of the method: (§1)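 CD4+ T-cells purified from PBMC of patients on cART for at least 5 years with plasma viral load <20 copies/ml. Cells plated at 2.5 × 10^6 cells/ml and treated 24 h, alone or with 1 μm JQ1. Intracellular HIV RNA measured by qRT-PCR against a plasmid standard curve, normalised per ng input RNA, relative to untreated cells. Synergy assessed by Bliss independence model.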

[7] = target: T1, Protein kinase C (PKC) (Homo sapiens); assay: Synergistic activation of PKC in CD4+ T-cells purified from HIV-infected patient assessed as increase in transcription of HIV mRNA at 5 uM incubated for 24 hrs in presence of 1 uM JQ1 by qRT-PCR method; assay type: cell-based; details: CD4+ T cell, filed as activator; summary of the method: as §1
ACH-2 cell line [8] = assay: Induction of apoptosis in human ACH-2 cells at 1 uM incubated for 48 hrs after pre-incubated for 2 hrs with 20 uM caspase inhibitor Q-VD-Oph by propidium iodide/annexin-V staining based flow cytometry; assay type: functional, cell-based
Summary of the method: (§2)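 ACH-2 or U1 cells pretreated 2 h with 20 µM pan-caspase inhibitor Q-VD-Oph, then exposed to 1 µM compound for 48 h. Annexin-V/PI staining by flow cytometry; apoptotic proportions compared with and without Q-VD-Oph. Mean ± S.D.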

U1 [9] = assay: Induction of apoptosis in human U1 cells at 1 uM incubated for 48 hrs after pre-incubated for 2 hrs with 20 uM caspase inhibitor Q-VD-Oph by propidium iodide/annexin-V staining based flow cytometry; assay type: functional, cell-based; summary of the method: as §2
[10] = target: T1, Protein kinase C (PKC) (Homo sapiens); assay: Activation of PKC in human J-Lat 6.3 cells infected with latent HIV-1 assessed as reversal of HIV-1 latency by measuring increase of GFP-positive cells at 10 uM in presence of PKC delta inhibitor Rottlerin incubated for 24 hrs by flow cytometry; assay type: cell-based
Summary of the method: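 J-Lat 6.3 cells pretreated 3 h with a PKC inhibitor: Gö 6983 1 µM, Gö 6976 1 µM, GF 109203X 1 µM, PKCθ/δ inhibitor 10 µM, or Rottlerin 1 µM. Then exposed to 10 µM compound for 24 h; GFP-positive cells counted by flow cytometry. Mean ± S.D.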

[11] = Toxicity in human CD4+ T-cells assessed as elevation of supernatant cytokine concentrations of IL-13 incubated for 24 hrs by bead-based immunoassay; details: cd4+ t cell
Summary of the method: (§3)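 Purified CD4+ T-cells from healthy donors treated 24 h with 1 μm drug, 1 μm JQ1, or the combination. IL-2, IL-5, IL-6, IL-13, TNFα and IFN-γ in supernatants measured by flow-cytometry bead-based Th1/Th2 immunoassay. Run in duplicate.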

[12] = Toxicity in human CD4+ T-cells assessed as elevation of supernatant cytokine concentrations of IL-2 incubated for 24 hrs by bead-based immunoassay; details: cd4+ t cell; summary of the method: as §3
[13] = Toxicity in human CD4+ T-cells assessed as elevation of supernatant cytokine concentrations of TNFalpha incubated for 24 hrs by bead-based immunoassay; details: cd4+ t cell; summary of the method: as §3
[14] = Toxicity in human CD4+ T-cells assessed as elevation of supernatant cytokine concentrations of IL-13 incubated for 24 hrs in presence of JQ1 by bead-based immunoassay; details: cd4+ t cell; summary of the method: as §3
[15] = Toxicity in human CD4+ T-cells assessed as elevation of supernatant cytokine concentrations of TNFalpha incubated for 24 hrs in presence of JQ1 by bead-based immunoassay; details: cd4+ t cell; summary of the method: as §3
[16] = Toxicity in human CD4+ T-cells assessed as increase in dead cells at 1 uM in presence of JQ1; assay type: cell-based; details: cd4+ t cell
Summary of the method: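 Primary cells exposed 24 h to 1 μm drug, 1 μm JQ1, or both (1 μm each). Dead cells scored by propidium iodide staining.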

U1 [17] = assay: Induction of apoptosis in human U1 cells at 1 uM incubated for 48 hrs by propidium iodide/annexin-V staining based flow cytometry (reference value: 3.16%); assay type: functional
ACH-2 cell line [18] = assay: Induction of apoptosis in human ACH-2 cells assessed as caspase-3 activation at 1 uM incubated for 24 hrs by flow cytometry; assay type: functional
Summary of the method: (§4)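 Cells fixed in 1% paraformaldehyde, permeabilized, stained 30 min on ice with anti-active caspase-3 mAb, and analysed by flow cytometry. Three independent experiments.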

U1 [19] = assay: Induction of apoptosis in human U1 cells assessed as caspase-3 activation at 1 uM incubated for 24 hrs by flow cytometry; assay type: functional; summary of the method: as §4
Jurkat = assay: Induction of apoptosis in human Jurkat cells assessed as caspase-3 activation at 1 uM incubated for 24 hrs by flow cytometry; assay type: functional; summary of the method: as §4
ACH-2 cell line [20] = assay: Induction of apoptosis in human ACH-2 cells assessed as cleaved-PARP level at 1 uM incubated for 24 hrs by flow cytometry (reference value: 1.64%); assay type: functional
Summary of the method: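 Cells fixed, permeabilized, stained on ice with anti-cleaved PARP (Asp-214) mAb; % cleaved-PARP cells by flow cytometry. Means ± S.D. of three independent experiments.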

J-Lat 6.3 = assay: Induction of apoptosis in human J-Lat 6.3 cells assessed as caspase-3 activation at 1 uM incubated for 24 hrs by flow cytometry (reference value: 2.43%); assay type: functional; summary of the method: as §4

CCCCCCCCCCc1ccc2c(c1)N(C)[C@@H](C(C)C)C(=O)N[C@H](CO)C2
CC50 at 48 h [1]: 61.2 µM
Activity [2]: Active
Activity [3]: Active
Activity [4]: 42.2%
Activity [5]: 73.1%
fold change (FC) [6]: 1.4
fold change (FC) [7]: 13.4
Activity (ACH-2 cell line [8]): inactive
Activity (U1 [9]): inactive
Activity [10]: inactive
Activity [11]: Toxic
Activity [12]: Toxic
Activity [13]: Toxic
Activity [14]: Non-Toxic
Activity [15]: Non-Toxic
Activity [16]: Non-Toxic
Activity (U1 [17]): 28.4%
Activity (ACH-2 cell line [18]): 23%
Activity (U1 [19]): 24.9%
Activity (Jurkat): 2.63%
Activity (ACH-2 cell line [20]): 21.5%
Activity (J-Lat 6.3): 21.9%
